High-throughput results (PubChem BioAssay)
This is a sample that favours compounds with a hit; in the whole collection about 1.6% have one here.
TCR CD3 inh = inhibitors of human TCR-CD3 interaction, primary screen, biochemical, fluorescence, TAMRA-labeled TCR probe. AID 651800, 2012. inhibition, % at 9.4 µM. T-cell receptor (TCR). 360,000 compounds, 0.37% hits; in the data active means inhibition above about 19%;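 further: recombinant mutant TCR 2C K166C tagged with TAMRA read by polarization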
RBBP9 inh = human RBBP9 inhibitors, primary screen, biochemical, fluorescence polarization, FP-Rh probe, HTS; Serine hydrolase RBBP9 (Homo sapiens), O75884; recombinant RBBP9; inhibition, % at 7.94 µM; 220,000 compounds, 0.2% hits;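 active means inhibition above the campaign mean of all tested compounds plus 3 SD, cut at about 14% in these data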
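Material: RBBP9 protein. Amount: RBBP9 at 2.5 µM in dispensed solution, before mixing. Schedule: 30 min then 45 min, 25 °C. Medium: Tris buffer pH 8.0, NaCl, Pluronic. Measured by: fluorescence polarization. Measure: percent inhibition from mP, scaled between DMSO and no-protein wells. Replication: one well per compound.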
eIF4H inh = human eIF4H binding inhibitors, primary screen, translation initiation inhibitor project, biochemical, uHTS, fluorescence polarization; eIF4H fluorescence polarization binding assay; inhibition, % at 35 µM; 290,000 compounds, 0.94% hits; Eukaryotic translation initiation factor 4H (Homo sapiens), Q15056;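 further: calls also rest on retests at 20 µM and on dose response follow-up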
PABP FP inh = PABP poly(A) RNA binding inhibitors, primary screen, biochemical, fluorescence polarization, uHTS | calls only at 35 µM | Polyadenylate-binding protein 1 (Homo sapiens), P11940 | AID 2014, 2009 | 290,000 compounds, 1% hits;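 further: calls also rest on retests at 20 µM and on dose response follow-up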
MLLE-PAM2 inh = inhibitors of PABP1 MLLE–PAM2 peptide binding, primary screen, biochemical, fluorescence polarization, FITC-PAM2, GST-MLLE; Polyadenylate-binding protein 1 (Homo sapiens), P11940; 360,000 compounds, 0.36% hits; AID 588489, 2011; inhibition, % at 20 µM; in the data active means inhibition above about 35%, passing the limit was not always enough
BSA probe FL = compounds interfering with TAMRA-BSA probe, counter-screen for TCR-CD3 interaction inhibitor project, biochemical, fluorescence, TAMRA-labeled BSA; AID 652035, 2013; inhibition, % at 9.4 µM; shares compounds with TCR CD3 inh; 1,200 compounds, 10% hits; TAMRA-labeled BSA probe fluorescence counterscreen; in the data active means inhibition above about 23%
TCR-CD3 inh conf = TCR-CD3 interaction inhibitors, retest, confirmation, biochemical, fluorescence, TAMRA-labeled TCR probe; inhibition, % at 9.4 µM; shares compounds with TCR CD3 inh; 1,200 compounds, 48% hits; TAMRA-labeled TCR probe fluorescence binding assay; in the data active means inhibition above about 19%
Each line names hits and unclear results; the compound was inactive in the other large screens (follow-up assays come after a bar, where shown). Unless noted, how the calls were made is not given here.

O=C1/C(=C\c2cccc([N+](=O)[O-])c2O)SC(=S)N1Cc1ccccc1	TCR CD3 inh 82 (no result: RBBP9 inh) | BSA probe FL inactive | TCR-CD3 inh conf inactive
Cc1c(C2Nc3ccccc3C2C)[nH]c2ccccc12 (stereo not given)	none (no result: RBBP9 inh, eIF4H inh, PABP FP inh, MLLE-PAM2 inh)
CCC(=O)NNC(=O)c1c(O)c2ccccc2[nH]c1=O	TCR CD3 inh 33 | BSA probe FL inactive | TCR-CD3 inh conf 24
COc1ccc(-c2cc(NC(=O)Cc3c(C)[nH]c4ccccc34)ccc2Nc2cccnc2)cc1F	none (no result: RBBP9 inh, eIF4H inh, PABP FP inh, MLLE-PAM2 inh)
O=C(O)CN1C(=O)/C(=C\c2cc(Br)ccc2OCc2ccccc2F)SC1=S	none (no result: RBBP9 inh)
O=C(NCC1CCN(C(=O)C(=O)c2cccs2)CC1)c1ccc2c(c1)CCO2	none (no result: RBBP9 inh, eIF4H inh, PABP FP inh, MLLE-PAM2 inh)
O=C1CNC(=S)N1CCc1ccc(O)c(O)c1	TCR CD3 inh 31 | BSA probe FL inactive | TCR-CD3 inh conf 27
O=Cc1ccccc1-n1cccn1	none
Nc1ccc(Nc2ccccc2)c(S(=O)(=O)O)c1	TCR CD3 inh 22, eIF4H inh 95, PABP FP inh active | BSA probe FL inactive | TCR-CD3 inh conf inactive
O=C(N/N=C/C(Br)=C\c1ccccc1)c1ccco1	TCR CD3 inh 170 | BSA probe FL inactive | TCR-CD3 inh conf inactive
CCCCCCCC(=O)NNC(=O)c1c(O)c2ccccc2[nH]c1=O	none
Cc1ccc(NS(=O)(=O)c2ccc(Cl)c(C(=O)Nc3ccccc3-c3nc4ccccc4[nH]3)c2)cc1C	TCR CD3 inh 78 | BSA probe FL inactive | TCR-CD3 inh conf 37
COC(=O)c1cc2c(c3c4ccccc4n(S(=O)(=O)c4cccc(C)c4)c13)C(=O)N(C)C2	none (no result: RBBP9 inh, eIF4H inh, PABP FP inh, MLLE-PAM2 inh)
O=C(O)c1ccccc1N/N=C/C1=C(N2CCOCC2)C(=C\c2ccccc2)/CC1	TCR CD3 inh 20 | BSA probe FL inactive | TCR-CD3 inh conf inactive
